Data taken from ChEMBL document CHEMBL2021766, “Antiplasmodial activity of novel keto-enamine chalcone-chloroquine based hybrid pharmacophores” (Bioorg Med Chem, 2012).
≈ marks a conversion by molar mass, not a printed value.

Experiments:
Plasmodium yoelii [1] = assay: Inhibition of beta-hematin formation in Plasmodium yoelii infected Swiss mouse plasma using hemin as substrate after 16 hrs by spectrophotometry; format: functional
Outline: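 Plasma taken by cardiac puncture into 2.0% citrate from male Swiss mice (15–20 g) infected with 1 × 10^5 P. yoelii RBCs, at about 50% parasitemia. Mix: 100 mM sodium acetate pH 5.1, 50 µL plasma, 100 µM hemin, compound, in triplicate, 37 °C for 16 h with shaking. Pellet washed in Tris–HCl pH 7.4 with 2.5% SDS. IC50 = 50% inhibition; three experiments in triplicate.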

[2] = Selectivity index, ratio of CC50 for monkey Vero cells to IC50 for chloroquine-sensitive ring stage Plasmodium falciparum 3D7; format: functional
Outline: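 Vero cells exposed to dilutions of test agents for 72 h; MTT read-out (modified Mosmann method); CC50 by non-linear regression. Ratio taken against the 3D7 IC50 from SYBR Green-I assay.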

Plasmodium falciparum = assay: Antimalarial activity against chloroquine-sensitive ring stage Plasmodium falciparum 3D7 after 72 hrs by SYBR Green-I assay; format: functional, organism-based; details: 3D7, 72 h
Outline: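 Asynchronous P. falciparum 3D7 culture (over 80% ring stages), 1.0% parasitized cell suspension at 0.8% parasitaemia, incubated with twofold serial dilutions at 37 °C, 5% CO2/air, 72 h. Lysis buffer with 1× SYBR Green-I added, 1 h at 37 °C. Fluorescence read at 485/530 nm excitation/emission. IC50 from triplicate experiments.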

Plasmodium yoelii [3] = assay: Antimalarial activity against chloroquine-resistant Plasmodium yoelii N-67 infected Swiss mouse assessed as suppression of parasitemia at 100 mg/kg/day, po qd for 4 days measured on day 6; format: functional
Outline: (§1)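 Swiss mice infected with P. yoelii N-67 (1 × 10⁵ parasitized RBC, day 0). Test agents were given as aqueous suspensions with a few drops of Tween 80, orally at 100 mg/kg/day, once daily on days 0–3, to groups of five. Parasitaemia was read from thin blood smears on days 4 and 6. Percent suppression was calculated from group means versus untreated controls. Survival and cure were followed to day 30.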

Plasmodium yoelii [4] = assay: Antimalarial activity against chloroquine-resistant Plasmodium yoelii N-67 infected Swiss mouse assessed as suppression of parasitemia at 100 mg/kg/day, po qd for 4 days measured on day 4; format: functional; details: N-67, 96 h; outline: as §1
Plasmodium yoelii [5] = assay: Antimalarial activity against chloroquine-resistant Plasmodium yoelii N-67 infected Swiss mouse assessed as mean survival time at 100 mg/kg/day, po qd for 4 days; format: functional; outline: as §1
Plasmodium yoelii [6] = assay: Antimalarial activity against chloroquine-resistant Plasmodium yoelii N-67 infected Swiss mouse assessed as suppression of parasitemia at 10 mg/kg/day, po qd for 4 days measured on day 4; format: functional; details: N-67, 96 h
Plasmodium yoelii [7] = assay: Antimalarial activity against chloroquine-resistant Plasmodium yoelii N-67 infected Swiss mouse assessed as suppression of parasitemia at 10 mg/kg/day, po qd for 4 days measured on day 6; format: functional
Plasmodium yoelii [8] = assay: Antimalarial activity against chloroquine-resistant Plasmodium yoelii N-67 infected Swiss mouse assessed as mean survival time at 10 mg/kg/day, po qd for 4 days; format: functional
Plasmodium yoelii [9] = assay: Antimalarial activity against chloroquine-resistant Plasmodium yoelii N-67 infected Swiss mouse assessed as mean survival time at 20 mg/kg/day, po qd for 4 days; format: functional
Plasmodium yoelii [10] = assay: Antimalarial activity against chloroquine-resistant Plasmodium yoelii N-67 infected Swiss mouse assessed as suppression of parasitemia at 20 mg/kg/day, po qd for 4 days measured on day 6; format: functional
Plasmodium yoelii [11] = assay: Antimalarial activity against chloroquine-resistant Plasmodium yoelii N-67 infected Swiss mouse assessed as suppression of parasitemia at 20 mg/kg/day, po qd for 4 days measured on day 4; format: functional; details: N-67, 96 h

| IC50 (Plasmodium yoelii [1]) [µg/mL] | IC50 (Plasmodium falciparum) [µg/mL] | Structure (SMILES) | Ratio CC50/IC50 [2] | inhibition in vivo at 100 mg/kg/day (Plasmodium yoelii [3]) [%] | inhibition in vivo at 100 mg/kg/day (Plasmodium yoelii [4]) [%] | MST (Plasmodium yoelii [5]) [days] | also measured |
| --- | --- | --- | --- | --- | --- | --- | --- |
| 3.21 (≈ 5.84 µM) | 0.08 (≈ 0.145 µM) | CCC(C)C1=CC(/C=C/C(=O)c2ccco2)=CC(=C\Nc2ccc(Nc3ccnc4cc(Cl)ccc34)cc2)/C1=O (stereo not given) | 678.11 | – | – | – | – |
| 8.06 (≈ 14.7 µM) | 0.0282 (≈ 0.0515 µM) | CC(C)(C)C1=CC(/C=C/C(=O)c2ccc(Cl)cc2)=CC(=C\NCCNc2ccnc3cc(Cl)ccc23)/C1=O | 868.3 | – | – | – | – |
| 3.48 (≈ 6.96 µM) | 0.0351 (≈ 0.0702 µM) | CC1=CC(/C=C/C(=O)c2ccc(O)cc2)=CC(=C\NCCCNc2ccnc3cc(Cl)ccc23)/C1=O | 505.98 | – | – | – | – |
| 5.34 (≈ 10.4 µM) | 0.0388 (≈ 0.0754 µM) | COc1ccc(C(=O)/C=C/C2=CC(=C\NCCCNc3ccnc4cc(Cl)ccc34)/C(=O)C(C)=C2)cc1 | 295.66 | – | – | – | – |
| 2.9 (≈ 5.59 µM) | 0.0429 (≈ 0.0827 µM) | CC1=CC(/C=C/C(=O)c2ccc(Cl)cc2)=CC(=C\NCCCNc2ccnc3cc(Cl)ccc23)/C1=O | 513.99 | – | – | – | – |
| 2.93 (≈ 5.41 µM) | 0.0424 (≈ 0.0783 µM) | CCC(C)C1=CC(/C=C/C(=O)c2ccc(O)cc2)=CC(=C\NCCCNc2ccnc3cc(Cl)ccc23)/C1=O (stereo not given) | 486.57 | – | – | – | – |
| 6.59 (≈ 11.9 µM) | 0.0418 (≈ 0.0752 µM) | CCC(C)C1=CC(/C=C/C(=O)c2ccc(OC)cc2)=CC(=C\NCCCNc2ccnc3cc(Cl)ccc23)/C1=O (stereo not given) | 549.12 | – | – | – | – |
| 6.08 (≈ 10.8 µM) | 0.0419 (≈ 0.0748 µM) | CCC(C)C1=CC(/C=C/C(=O)c2ccc(Cl)cc2)=CC(=C\NCCCNc2ccnc3cc(Cl)ccc23)/C1=O (stereo not given) | 491.77 | – | – | – | – |
| 4.35 (≈ 7.94 µM) | 0.201 (≈ 0.366 µM) | COc1ccc(C(=O)/C=C/C2=CC(=C\Nc3ccc(Nc4ccnc5cc(Cl)ccc45)cc3)/C(=O)C(C)=C2)cc1 | 315.33 | – | – | – | – |
| 3.78 (≈ 7.05 µM) | 0.16 (≈ 0.299 µM) | CC1=CC(/C=C/C(=O)c2ccc(F)cc2)=CC(=C\Nc2ccc(Nc3ccnc4cc(Cl)ccc34)cc2)/C1=O | 407.52 | – | – | – | – |
| 7.88 (≈ 13.3 µM) | 0.38 (≈ 0.639 µM) | CC(C)(C)C1=CC(/C=C/C(=O)c2ccc(Cl)cc2)=CC(=C\Nc2ccc(Nc3ccnc4cc(Cl)ccc34)cc2)/C1=O | 196.7 | – | – | – | – |
| 13.9 (≈ 21.8 µM) | > 0.1 | CC(C)(C)C1=CC(/C=C/C(=O)c2ccc(Br)cc2)=CC(=C\Nc2ccc(Nc3ccnc4cc(Cl)ccc34)cc2)/C1=O | – | – | – | – | – |
| 2.89 (≈ 5.95 µM) | 0.00363 (≈ 0.00747 µM) | CC1=CC(/C=C/C(=O)c2ccc(O)cc2)=CC(=C\NCCNc2ccnc3cc(Cl)ccc23)/C1=O | 27548.21 | – | – | – | – |
| 3.01 (≈ 6.02 µM) | 0.0167 (≈ 0.0333 µM) | COc1ccc(C(=O)/C=C/C2=CC(=C\NCCNc3ccnc4cc(Cl)ccc34)/C(=O)C(C)=C2)cc1 | 1137.97 | – | – | – | – |
| 2.99 (≈ 5.93 µM) | 0.0222 (≈ 0.044 µM) | CC1=CC(/C=C/C(=O)c2ccc(Cl)cc2)=CC(=C\NCCNc2ccnc3cc(Cl)ccc23)/C1=O | 3755.43 | – | – | – | – |
| 2.71 (≈ 5.13 µM) | 0.022 (≈ 0.0417 µM) | CCC(C)C1=CC(/C=C/C(=O)c2ccc(O)cc2)=CC(=C\NCCNc2ccnc3cc(Cl)ccc23)/C1=O (stereo not given) | 1071.27 | – | – | – | – |
| 12.6 (≈ 23.2 µM) | 0.0183 (≈ 0.0337 µM) | CCC(C)C1=CC(/C=C/C(=O)c2ccc(OC)cc2)=CC(=C\NCCNc2ccnc3cc(Cl)ccc23)/C1=O (stereo not given) | 1058.05 | – | – | – | – |
| 11.2 (≈ 20.5 µM) | 0.0179 (≈ 0.0328 µM) | CCC(C)C1=CC(/C=C/C(=O)c2ccc(Cl)cc2)=CC(=C\NCCNc2ccnc3cc(Cl)ccc23)/C1=O (stereo not given) | 1014.51 | – | – | – | – |

| Structure (SMILES) | IC50 (Plasmodium yoelii [1]) [µg/mL] | IC50 (Plasmodium falciparum) [µg/mL] | Ratio CC50/IC50 [2] | inhibition in vivo at 100 mg/kg/day (Plasmodium yoelii [3]) [%] | inhibition in vivo at 100 mg/kg/day (Plasmodium yoelii [4]) [%] | MST (Plasmodium yoelii [5]) [days] | also measured |
| --- | --- | --- | --- | --- | --- | --- | --- |
| CCC(C)C1=CC(/C=C/C(=O)c2ccco2)=CC(=C\NCCNc2ccnc3cc(Cl)ccc23)/C1=O (stereo not given) | 2.89 (≈ 5.76 µM) | 0.00709 (≈ 0.0141 µM) | 1138.22 | 85.8 | 99.5 | 17.6 | – |
| CCC(C)C1=CC(/C=C/C(=O)c2cccs2)=CC(=C\NCCNc2ccnc3cc(Cl)ccc23)/C1=O (stereo not given) | 2.62 (≈ 5.06 µM) | 0.0091 (≈ 0.0176 µM) | 1373.63 | 86.7 | 99.4 | 18.2 | – |
| CC(C)(C)C1=CC(/C=C/C(=O)c2ccc(F)cc2)=CC(=C\NCCNc2ccnc3cc(Cl)ccc23)/C1=O | 13.8 (≈ 26 µM) | 0.00719 (≈ 0.0136 µM) | 1499.3 | 97 | 99.9 | 18.4 | – |
| CC(C)(C)C1=CC(/C=C/C(=O)c2ccc(Br)cc2)=CC(=C\NCCNc2ccnc3cc(Cl)ccc23)/C1=O | 21.9 (≈ 37.1 µM) | 0.00464 (≈ 0.00785 µM) | 1883.62 | 96.7 | 99.9 | 17.6 | – |
| CC1=CC(/C=C/C(=O)c2ccc(C)cc2)=CC(=C\NCCNc2ccnc3cc(Cl)ccc23)/C1=O | 2.91 (≈ 6.01 µM) | 0.00975 (≈ 0.0201 µM) | 1034.23 | 88.7 | 99.8 | 17.6 | – |
| CC1=CC(/C=C/C(=O)c2ccc(F)cc2)=CC(=C\NCCNc2ccnc3cc(Cl)ccc23)/C1=O | 2.91 (≈ 5.96 µM) | 0.0109 (≈ 0.0222 µM) | 1034.23 | 83.5 | 99.5 | 15.6 | – |
| CC1=CC(/C=C/C(=O)c2ccc(Br)cc2)=CC(=C\NCCNc2ccnc3cc(Cl)ccc23)/C1=O | 7.6 (≈ 13.8 µM) | 0.0188 (≈ 0.0343 µM) | 1114.59 | 80.6 | 99.7 | 18 | – |
| COc1cc(C(=O)/C=C/C2=CC(=C\NCCNc3ccnc4cc(Cl)ccc34)/C(=O)C(C)=C2)cc(OC)c1OC | 9.61 (≈ 17.2 µM) | 0.0107 (≈ 0.0191 µM) | 1392.22 | 82.1 | 99.8 | 17 | – |
| CC1=CC(/C=C/C(=O)c2cccs2)=CC(=C\NCCNc2ccnc3cc(Cl)ccc23)/C1=O | 3.1 (≈ 6.51 µM) | 0.00975 (≈ 0.0205 µM) | 1414.59 | 82.3 | 99.8 | 16.2 | – |
| CCC(C)C1=CC(/C=C/C(=O)c2ccccc2)=CC(=C\NCCNc2ccnc3cc(Cl)ccc23)/C1=O (stereo not given) | 3.15 (≈ 6.15 µM) | 0.0136 (≈ 0.0266 µM) | 498.54 | 83.2 | 99.6 | 14.6 | – |
| CCN(CC)CCCC(C)Nc1ccnc2cc(Cl)ccc12 (stereo not given) [CHLOROQUINE] | 3.65 (≈ 11.4 µM) | – | – | – | – | – | inhibition in vivo at 10 mg/kg/day (Plasmodium yoelii [6]): 99%; inhibition in vivo at 10 mg/kg/day (Plasmodium yoelii [7]): 93.6%; MST (Plasmodium yoelii [8]): 13.6 days; MST (Plasmodium yoelii [9]): >28 days; inhibition in vivo at 20 mg/kg/day (Plasmodium yoelii [10]): 93.9%; inhibition in vivo at 20 mg/kg/day (Plasmodium yoelii [11]): 99% |
